The values below come from ChEMBL document CHEMBL3862019, “Synthesis of novel ethyl 2,4-disubstituted 8-(trifluoromethyl)pyrido[2',3':3,4]pyrazolo[1,5-a]pyrimidine-9-carboxylate derivatives as promising anticancer agents” (Bioorg Med Chem Lett, 2016).

Structures are written as SMILES. Active and inactive are the calls of the source. The calls are words filed in the database; no cut-off is given here.

The nature of data set [1]: Cytotoxicity against HUVEC assessed as cell growth inhibition by MTT assay. As to conditions: human. In kind it is toxicity, cell-based. Put shortly: (§1)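 IC50 values were read from dose–response curves for compounds that gave above 60% inhibition in the initial test. HUVEC (ATCC CRL-1730) served as the normal cell line.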
Data set [2] is described as follows: Cytotoxicity against human HepG2 cells assessed as cell growth inhibition by MTT assay. The format is functional, cell-based. Put shortly:
as §1

The nature of data set [3]: Cytotoxicity against human MDA-MB-231 cells assessed as cell growth inhibition by MTT assay. The format is functional, cell-based. An outline of the steps:
as §1

Data set [4] can be described thus: Cytotoxicity against human HeLa cells assessed as cell growth inhibition by MTT assay. The format is functional, cell-based. Put shortly:
as §1

A further data set concerns HeLa. Nature of the data set: Selectivity index, ratio of IC50 for HUVEC to IC50 for human HeLa cells. An outline of the steps: (§2)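 SI is the IC50 in normal HUVEC divided by the IC50 of the same compound in the cancer cell line.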
A further data set concerns PC-3. The data set is described as follows: Selectivity index, ratio of IC50 for HUVEC to IC50 for human PC3 cells. An outline of the steps: as §2
Data set [5] in a line: Cytotoxicity against human PC3 cells assessed as cell growth inhibition by MTT assay. The format is functional, cell-based. The note with it: PC-3. An outline of the steps:
as §1

Data set [6] is described as follows: Selectivity index, ratio of IC50 for HUVEC to IC50 for human MDA-MB-231 cells. An outline of the steps:
as §2

A further data set deals with HepG2. The data set is described as follows: Selectivity index, ratio of IC50 for HUVEC to IC50 for human HepG2 cells. Put shortly:
as §2

Data set [7] is described as follows: Cytotoxicity against HUVEC assessed as cell growth inhibition up to 100 uM by MTT assay. In kind it is toxicity, cell-based. The note with it: human.
Data set [8] addresses T1, DNA topoisomerase 1 (Homo sapiens) (UniProt P11387).
T1 sequence (whole entry): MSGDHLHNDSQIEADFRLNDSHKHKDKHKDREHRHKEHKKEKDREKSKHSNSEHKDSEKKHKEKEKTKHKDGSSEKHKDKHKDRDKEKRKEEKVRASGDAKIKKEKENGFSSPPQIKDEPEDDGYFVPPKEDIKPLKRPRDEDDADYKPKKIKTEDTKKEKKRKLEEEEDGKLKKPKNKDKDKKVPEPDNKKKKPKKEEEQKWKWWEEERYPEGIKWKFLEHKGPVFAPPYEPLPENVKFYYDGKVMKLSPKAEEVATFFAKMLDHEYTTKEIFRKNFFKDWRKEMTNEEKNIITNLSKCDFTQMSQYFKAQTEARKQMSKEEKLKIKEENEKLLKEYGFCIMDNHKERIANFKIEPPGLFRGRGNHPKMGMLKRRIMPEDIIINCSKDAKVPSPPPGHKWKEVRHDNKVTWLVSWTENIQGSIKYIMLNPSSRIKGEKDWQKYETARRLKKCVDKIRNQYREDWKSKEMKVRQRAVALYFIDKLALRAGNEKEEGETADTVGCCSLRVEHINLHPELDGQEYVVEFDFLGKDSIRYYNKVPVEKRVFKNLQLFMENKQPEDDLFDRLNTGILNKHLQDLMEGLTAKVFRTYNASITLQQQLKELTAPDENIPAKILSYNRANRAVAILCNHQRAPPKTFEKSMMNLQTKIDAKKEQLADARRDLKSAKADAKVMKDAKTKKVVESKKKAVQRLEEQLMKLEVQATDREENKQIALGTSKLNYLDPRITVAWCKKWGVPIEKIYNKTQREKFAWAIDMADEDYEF
The data set is described as follows: Inhibition of human DNA TOP1 assessed as suppression of supercoiled plasmid HOT1 relaxation at 10 to 20 uM preincubated with enzyme followed by substrate addition measured after 30 mins by ethidium bromide dye-based agarose gel electrophoresis. An outline of the steps:
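Supercoiled plasmid pHOT1 was incubated with human topoisomerase I, with compound or camptothecin control at 10 and 20. Relaxation was resolved on a 1% agarose gel run with ethidium bromide, alongside supercoiled and relaxed DNA marker lanes.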

Consider `CCOC(=O)c1cc2c(nc1C(F)(F)F)nn1c(-c3ccc(OC)cc3)cc(-c3ccccc3)nc21`, for which the Activity entry in data set [1] is “Non-Toxic”.
Take `CCOC(=O)c1cc2c(nc1C(F)(F)F)nn1c(-c3ccc(Cl)cc3)cc(-c3ccccc3)nc21`: in data set [1], the Activity result is given as “Non-Toxic”.
`CCOC(=O)c1cc2c(nc1C(F)(F)F)nn1c(-c3ccc([N+](=O)[O-])cc3)cc(-c3ccccc3)nc21`: the IC50 was determined as 14.2 µM in [2]; 90.8 µM in data set [1]; 12.2 µM in [3]; 18.2 µM in data set [4]; 16.3 µM in [5]. The “Ratio IC50” value in the data set on HeLa is reported as 4.98; in the data set on PC-3, 5.57; in [6], 7.44; in the data set on HepG2 it was 6.39.
In the case of `CCOC(=O)c1cc2c(nc1C(F)(F)F)nn1c(-c3ccc(OC)cc3)cc(-c3ccc(OC)cc3)nc21`, the Activity entry in data set [1] is given as “Non-Toxic”.
With `CCOC(=O)c1cc2c(nc1C(F)(F)F)nn1c(-c3ccc(OC(F)(F)F)cc3)cc(-c3cccs3)nc21`, the IC50 was 12.6 µM in [2]; 89.9 µM in data set [1]; 17.2 µM in data set [3]; 16.1 µM in [4]; 11.9 µM in data set [5]. The “Ratio IC50” value with HeLa came out at 5.58; with PC-3 it was 7.55; in data set [6], 5.22; in the data set on HepG2, 7.13.
As to `CCOC(=O)c1cc2c(nc1C(F)(F)F)nn1c(-c3ccc(F)cc3)cc(-c3cccs3)nc21`, the IC50 in data set [2] was 16.8 µM; in [1] it was 85.9 µM; in data set [3] it was 17.1 µM; in data set [4] it was 15.3 µM; in data set [5] it was 15.1 µM. Further, the “Ratio IC50” value in the data set on HeLa was 5.61; in the data set on PC-3, 5.68; in [6] it was 5.02; with HepG2, 5.11.
`CCOC(=O)c1cc2c(nc1C(F)(F)F)nn1c(-c3c(F)cc(OC)cc3F)cc(-c3cccs3)nc21`: the IC50 came out at 23.5 µM in data set [2]; 92.8 µM in [1]; 21.1 µM in data set [3]; 20.4 µM in [4]; 22.8 µM in data set [5]. Moreover, the “Ratio IC50” value is given as 4.54 with HeLa, 4.07 in the data set with PC-3, 4.39 in [6] and 3.94 with HepG2.
Regarding `O=c1[nH]cc(F)c(=O)[nH]1` [FLUOROURACIL], the IC50 came out at 1.8 µM in [2]; 79.6 µM in [1]; 1.9 µM in data set [3]; 1.6 µM in data set [4]; 1.8 µM in [5]. The “Ratio IC50” value in the data set on HeLa came out at 49.75; with PC-3, 44.22; in data set [6], 41.89; with HepG2, 44.22.
In the case of `CCOC(=O)c1cc2c(nc1C(F)(F)F)nn1c(C)cc(C)nc21`, the IC50 was 21.2 µM in data set [2]; 99.2 µM in data set [1]; 20.1 µM in data set [3]; 18.2 µM in data set [4]; 22.1 µM in data set [5]. Besides, the “Ratio IC50” value worked out at 5.45 in the data set on HeLa, 4.48 in the data set on PC-3, 4.93 in data set [6] and 4.67 in the data set with HepG2.
Regarding `CCOC(=O)c1cc2c(nc1C(F)(F)F)nn1c(CC)cc(CC)nc21`, in [7], the Activity entry is reported as “Non-Toxic”.
`CCOC(=O)c1cc2c(nc1C(F)(F)F)nn1c(-c3ccccc3C)cc(-c3cccs3)nc21`: the Activity result in [1] is on record as “Non-Toxic”.
Consider `CCOC(=O)c1cc2c(nc1C(F)(F)F)nn1ccc(C)nc21`, for which, in [8], the inhibition entry was “Active”. Further, the IC50 in data set [2] is 11.8 µM; in data set [1] it was 93.2 µM; in data set [3], 12.1 µM; in data set [4] it was 10.6 µM; in [5], 11.4 µM. The “Ratio IC50” value is on record as 8.79 in the data set on HeLa, 8.17 in the data set with PC-3, 7.7 in [6] and 7.89 in the data set with HepG2.
Consider `CCOC(=O)c1cc2c(nc1C(F)(F)F)nn1c(-c3ccc[nH]3)cc(-c3ccccc3)nc21`, for which, in [8], the inhibition entry is “Active”. The IC50 amounted to 14.8 µM in data set [2]; 95.2 µM in data set [1]; 10.3 µM in [3]; 13.1 µM in data set [4]; 12.1 µM in data set [5]. Besides, the “Ratio IC50” value in the data set with HeLa is 7.26; in the data set on PC-3 it was 7.86; in data set [6], 9.24; with HepG2, 6.43.
Turning to `CCOC(=O)c1cc2c(nc1C(F)(F)F)nn1c(-c3ccccc3)cc(C)nc21`, the IC50 in data set [1] amounted to 91.1 µM; in [3], 28.6 µM; in data set [4], 29.8 µM. The “Ratio IC50” value with HeLa was 3.05; in data set [6], 3.18.
For the compound `CCOC(=O)c1cc2c(nc1C(F)(F)F)nn1c(C(F)(F)F)cc(C)nc21`, the IC50 was 88.2 µM in data set [1], 24.3 µM in data set [3] and 25.6 µM in data set [4]. Also, the “Ratio IC50” value in the data set on HeLa is given as 3.44; in [6], 3.62.
For the compound `CCOC(=O)c1cc2c(nc1C(F)(F)F)nn1c(-c3ccc(F)cc3)cc(-c3ccc(OC)cc3)nc21`, the IC50 in data set [2] came to 16.1 µM; in [1], 86.4 µM; in [3], 17.2 µM; in data set [4], 15.8 µM; in data set [5] it was 15.9 µM. Further, the “Ratio IC50” value was found to be 5.46 with HeLa, 5.43 in the data set with PC-3, 5.02 in data set [6] and 5.36 in the data set on HepG2.
